The source made the active and inactive calls.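 How the source made its calls, unless noted: active means Her2 level under about 52% in both replicate screens, with viability over 70% of control (limit read from the data); inconclusive means Her2 under the limit in one screen only, or viability under 70%; inactive means Her2 level above the set limit.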

Test [1] is described as follows: Her2 expression decrease, cell viability multiplex – SKBR3 breast tumor cells, AlphaScreen, ATP viability, primary screen (AID 461).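 On Her2 level: lower value means less Her2 protein in the cells.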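 On viability: percent of carrier control wells set as 100% viability.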 Conditions: SKBR3 Her2 protein level, 18-24 h, measured here: SKBR3 viability, ATP luminescence, at 10 µM. A general note: Alpha assays give light when donor and acceptor beads are brought close together.
Test [2] concerns the target Receptor tyrosine-protein kinase erbB-2 (Homo sapiens) (UniProt P04626). Described as above. The settings on record: 18-24 h, at 10 µM, stronger effect = lower value.
A short description of test [3]: reduced viability of SK-BR-3 breast cancer cells – cell-based, 24 h, human, pilot screen (AID 572;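 active means viability at or below 10% of carrier control in both of two separate runs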;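 further: compound exposure lasted between 18 and 24 h rather than exactly 24 h; 100% = carrier-treated control wells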). Conditions: SK-BR-3 viability, CellTiter-Glo luminescence, at 10 µM, stronger effect = lower value. On the technique in general: ATP-based viability assays read luminescence as a measure of living cells.
Test [4] in a line: HUVEC growth inhibition – cell-based, human, primary screen (AID 575;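 active means viability at or below 30% in both replicate assays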;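 further: 100% = median of untreated cell wells with 0.1% DMSO on each plate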). The settings on record: HUVEC proliferation, CellTiter-Glo luminescence, 72 h; at 10 µM; stronger effect = lower value. An outline of the steps:
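Test system: primary human umbilical vein endothelial cells. Quantity: 1250 cells/well. Compound: single 10 µM dose, 0.1% DMSO, from 5x medium stock. Timing: 72 h treatment at 37 °C. Detection: ATP-based CellTiter-Glo luminescent read. Benchmarks: vehicle and MePR control wells. Format: 384-well plates coated with collagen.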

A short description of test [5]: H69AR cell proliferation blockers – human, duplicate replicates, primary screen (AID 580;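 active means viability at or under a set limit in both replicates, limit being median viability minus 3 SD, cut at about 48% in these data, passing the limit was not always enough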;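 further: 100% = mean luminescence of untreated wells and 0% = no signal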). Conditions: H69AR lung tumor cells viability, ATP luminescence, 72 h; at 10 µM; stronger effect = lower value.
The nature of test [6]: MRP1 drug-resistance reversers in H69AR cells – cell-based, doxorubicin co-treatment, pilot screen (AID 601;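 active means viability loss from added drug above about 55%, and viability with drug at most 40%, in both replicates, limit read from the data, passing the limit was not always enough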). Conditions: CellTiter-Glo, 72 h, at 10 µM; for differential viability (reversal): stronger effect = higher value.
A short description of test [7]: yeast transport mutant growth inhibition pilot in 384-well plates, post-Golgi transport modulator project (AID 636; in the data active means inhibition above about 31%). The settings on record: absorbance 615 nm, about 18 h, stronger effect = higher value.
The nature of test [8]: growth suppression of yeast trafficking mutant, preliminary HTS, modulators of trafficking downstream of Golgi apparatus project, 1536-format plate, OD 615 nm (AID 637; in the data active means inhibition above about 30%). Conditions: yeast transport mutant growth, absorbance 615 nm, 18 h; stronger effect = higher value.
The mark [9] stands for this setting: H69AR cells + 2 uM doxorubicin, measured here: viability with 2 uM doxorubicin, stronger effect = lower value.
Where [10] appears, read: H69AR cells, compound alone cytotoxicity.

Sequence of Receptor tyrosine-protein kinase erbB-2 (Homo sapiens) (P04626 whole entry, looked up): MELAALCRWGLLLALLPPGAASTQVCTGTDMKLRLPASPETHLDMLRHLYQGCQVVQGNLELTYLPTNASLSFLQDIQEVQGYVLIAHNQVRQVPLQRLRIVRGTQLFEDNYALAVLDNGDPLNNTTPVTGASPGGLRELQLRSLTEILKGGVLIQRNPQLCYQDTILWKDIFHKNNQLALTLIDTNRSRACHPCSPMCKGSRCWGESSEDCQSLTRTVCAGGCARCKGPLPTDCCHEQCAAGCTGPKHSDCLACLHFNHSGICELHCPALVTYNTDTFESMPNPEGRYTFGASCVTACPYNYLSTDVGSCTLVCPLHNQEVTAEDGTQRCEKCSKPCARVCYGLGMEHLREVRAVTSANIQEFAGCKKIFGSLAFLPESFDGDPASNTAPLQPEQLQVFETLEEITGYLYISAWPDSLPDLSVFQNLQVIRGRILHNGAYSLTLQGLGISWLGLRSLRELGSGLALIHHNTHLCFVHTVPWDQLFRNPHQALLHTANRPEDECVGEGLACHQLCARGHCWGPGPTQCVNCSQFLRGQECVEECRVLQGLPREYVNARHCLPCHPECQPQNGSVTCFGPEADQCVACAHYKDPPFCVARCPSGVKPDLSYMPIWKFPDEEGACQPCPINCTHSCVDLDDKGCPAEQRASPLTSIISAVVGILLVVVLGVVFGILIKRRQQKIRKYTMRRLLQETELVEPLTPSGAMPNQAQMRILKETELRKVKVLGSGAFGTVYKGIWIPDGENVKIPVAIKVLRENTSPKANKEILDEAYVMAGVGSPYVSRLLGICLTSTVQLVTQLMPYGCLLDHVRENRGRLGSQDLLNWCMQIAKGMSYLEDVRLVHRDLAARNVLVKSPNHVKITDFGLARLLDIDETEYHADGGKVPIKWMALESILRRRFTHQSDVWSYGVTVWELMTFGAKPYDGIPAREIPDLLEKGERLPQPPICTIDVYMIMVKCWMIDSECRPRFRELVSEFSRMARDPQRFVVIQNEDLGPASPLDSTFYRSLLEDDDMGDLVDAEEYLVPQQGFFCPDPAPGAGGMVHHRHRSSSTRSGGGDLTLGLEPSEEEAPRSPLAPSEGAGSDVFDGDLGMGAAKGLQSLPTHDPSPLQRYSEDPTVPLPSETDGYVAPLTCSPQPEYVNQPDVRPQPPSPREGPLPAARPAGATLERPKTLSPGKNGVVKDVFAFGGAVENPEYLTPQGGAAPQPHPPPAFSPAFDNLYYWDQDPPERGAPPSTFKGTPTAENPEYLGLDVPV

Regarding `CCOC(=O)[C@H](CCc1ccccc1)N[C@@H](C)C(=O)N1CCC[C@H]1C(=O)O`, the viability is 116% in test [1]; 116% (inactive) in test [3]; 103% (inactive) in test [4]; 88.6% (inactive) in test [5]; 97.4% in test [6] (setting [9]); 88.6% in test [6] (setting [10]). Moreover, the Her2 level in test [2] was 100% (inactive). Further, the differential viability (reversal) in test [6] (H69AR cells + 2 uM doxorubicin) is -8.79% (inactive).

Take `c1ccc2nc(-c3nc4ccccc4[nH]3)ccc2c1`: the viability was 104% in test [1]; 104% (inactive) in test [3]; 55.2% (inactive) in test [4]; 66.6% (inactive) in test [5]; 70.6% in test [6] (setting [9]); 66.6% in test [6] (setting [10]). Besides, the Her2 level in test [2] is 74% (inactive). Besides, the differential viability (reversal) in test [6] (H69AR cells + 2 uM doxorubicin) is -3.97% (inactive). Further, the inhibition in test [7] is 0% (inactive); in test [8], -1.64% (inactive).

For `N[C@@H](Cc1cc(I)c(Oc2ccc(O)c(I)c2)c(I)c1)C(=O)O`, the viability is 100% in test [1]; 100% (inactive) in test [3]; 86.9% (inactive) in test [4]; 97.6% (inactive) in test [5]; 90.8% in test [6] (setting [9]); 97.6% in test [6] (setting [10]). In test [2], the Her2 level was 87% (inactive). In addition, in test [6] (H69AR cells + 2 uM doxorubicin), the differential viability (reversal) was 6.87% (inactive).

Consider `CC(=O)N[C@@H](CS)C(=O)O`, for which the viability was 105% in test [1]; 105% (inactive) in test [3]; 90.8% (inactive) in test [4]; 101% (inactive) in test [5]; 88.6% in test [6] (setting [9]); 101% in test [6] (setting [10]). Also, in test [2], the Her2 level was 105% (inactive). The differential viability (reversal) in test [6] (H69AR cells + 2 uM doxorubicin) was 12.8% (inactive).

In the case of `CCCNCC(O)COc1ccccc1C(=O)CCc1ccccc1` (stereo not drawn), the viability in test [1] was 97%; in test [3] it was 97% (inactive); in test [4], 97.2% (inactive); in test [5], 87.1% (inactive); in test [6] (setting [9]), 84.8%; in test [6] (setting [10]), 87.1%. For the same molecule, the Her2 level in test [2] was 100% (inactive). Moreover, the differential viability (reversal) in test [6] (H69AR cells + 2 uM doxorubicin) is 2.24% (inactive).

As to `CC(COc1ccccc1)NC(C)C(O)c1ccc(O)cc1` (stereo not drawn), the viability in test [1] was 97%; in test [3], 97% (inactive); in test [4], 88.5% (inactive); in test [5], 88.6% (inactive); in test [6] (setting [9]), 106%; in test [6] (setting [10]), 88.6%. In test [2], the Her2 level was 105% (inactive). Moreover, the differential viability (reversal) in test [6] (H69AR cells + 2 uM doxorubicin) was -17.2% (inactive).

For the molecule `COC(=O)N1CC(c2ccccc2)CC1=O` (stereo not drawn), the viability in test [1] is 96.5%; in test [3], 96.5% (inactive); in test [4], 101% (inactive); in test [5] it was 100% (inactive); in test [6] (setting [9]) it was 85%; in test [6] (setting [10]), 100%. The Her2 level in test [2] was 81.5% (inactive). Also, the differential viability (reversal) in test [6] (H69AR cells + 2 uM doxorubicin) was 15.1% (inactive). The inhibition in test [7] was -9.04% (inactive); in test [8], -6.51% (inactive).

In the case of `COC(=O)c1c(C)oc2ccc(NS(=O)(=O)c3cccs3)cc12`, the viability is 106% in test [1]; 106% (inactive) in test [3]; 59% (inactive) in test [4]; 78.9% (inactive) in test [5]; 101% in test [6] (setting [9]); 78.9% in test [6] (setting [10]). Also, in test [2], the Her2 level is 94.5% (inactive). In test [6] (H69AR cells + 2 uM doxorubicin), the differential viability (reversal) is -21.9% (inactive). The inhibition in test [7] was -1.32% (inactive); in test [8], 5.9% (inactive).

For the molecule `CCCC(CCC)C(=O)OC1C[C@H]2CC[C@@H](C1)[N+]2(C)C` (stereo partly drawn), the viability is 112% in test [1]; 112% (inactive) in test [3]; 108% (inactive) in test [4]; 94% (inactive) in test [5]; 85% in test [6] (setting [9]); 94% in test [6] (setting [10]). In addition, the Her2 level in test [2] was 95.5% (inactive). Besides, the differential viability (reversal) in test [6] (H69AR cells + 2 uM doxorubicin) was 9.01% (inactive).

With `Nc1nnc(-c2cccc(Cl)c2Cl)c(N)n1`, the viability was 109% in test [1]; 109% (inactive) in test [3]; 103% (inactive) in test [4]; 97.1% (inactive) in test [5]; 93.4% in test [6] (setting [9]); 97.1% in test [6] (setting [10]). In addition, the Her2 level in test [2] was 124% (inactive). The differential viability (reversal) in test [6] (H69AR cells + 2 uM doxorubicin) was 3.66% (inactive).

With `CCCn1c(=O)[nH]c(=O)c2[nH]cnc21`, the viability was 104% in test [1]; 104% (inactive) in test [3]; 98.1% (inactive) in test [4]; 100% (inactive) in test [5]; 96.7% in test [6] (setting [9]); 100% in test [6] (setting [10]). For the same molecule, the Her2 level in test [2] is 92% (inactive). In test [6] (H69AR cells + 2 uM doxorubicin), the differential viability (reversal) is 3.64% (inactive).

Turning to `CCN(CC)CCNC(=O)c1cc(S(C)(=O)=O)ccc1OC`, the viability in test [1] was 114%; in test [3], 114% (inactive); in test [4] it was 102% (inactive); in test [5] it was 111% (inactive); in test [6] (setting [9]), 96.1%; in test [6] (setting [10]) it was 111%. For the same molecule, the Her2 level in test [2] is 95% (inactive). Also, in test [6] (H69AR cells + 2 uM doxorubicin), the differential viability (reversal) is 14.5% (inactive).

Take `Cc1nnc(NS(=O)(=O)c2ccc(N)cc2)s1`: the viability in test [1] was 93.5%; in test [3], 93.5% (inactive); in test [4] it was 105% (inactive); in test [5] it was 96.2% (inactive); in test [6] (setting [9]), 107%; in test [6] (setting [10]) it was 96.2%. Further, the Her2 level in test [2] is 126% (inactive). In test [6] (H69AR cells + 2 uM doxorubicin), the differential viability (reversal) is -10.4% (inactive).

Turning to `CCN(CC)CCn1c2ccccc2c2nc(C)sc21`, the viability in test [1] was 113%; in test [3] it was 113% (inactive); in test [4] it was 104% (inactive); in test [5], 92.6% (inactive); in test [6] (setting [9]) it was 100%; in test [6] (setting [10]), 92.6%. The Her2 level in test [2] is 96.5% (inactive). In addition, the differential viability (reversal) in test [6] (H69AR cells + 2 uM doxorubicin) is -7.46% (inactive). Further, the inhibition in test [7] was -5.32% (inactive); in test [8], -2.54% (inactive).

In the case of `CC(n1cnnn1)C12CC3CC(CC(C3)C1)C2` (stereo not drawn), the viability is 88.5% in test [1]; 88.5% (inactive) in test [3]; 93.4% (inactive) in test [4]; 96% (inactive) in test [5]; 84.7% in test [6] (setting [9]); 96% in test [6] (setting [10]). Also, in test [2], the Her2 level is 96% (inactive). Further, the differential viability (reversal) in test [6] (H69AR cells + 2 uM doxorubicin) was 11.3% (inactive). Moreover, the values for the inhibition in test [7] and in test [8] were -1.2% (inactive) and 1.97% (inactive), respectively.

In the case of `Cc1cc(NC(=O)C2=C(O)c3ccccc3S(=O)(=O)N2C)no1`, the viability in test [1] was 96.5%; in test [3], 96.5% (inactive); in test [4] it was 109% (inactive); in test [5], 112% (inactive); in test [6] (setting [9]), 94.7%; in test [6] (setting [10]), 112%. The Her2 level in test [2] is 113% (inactive). The differential viability (reversal) in test [6] (H69AR cells + 2 uM doxorubicin) is 16.9% (inactive).

For `O=C(CCc1ccccc1)Nc1ccncc1`, the viability in test [1] is 110%; in test [3], 110% (inactive); in test [4], 103% (inactive); in test [5] it was 97.8% (inactive); in test [6] (setting [9]), 92.6%; in test [6] (setting [10]), 97.8%. The Her2 level in test [2] is 119% (inactive). In test [6] (H69AR cells + 2 uM doxorubicin), the differential viability (reversal) is 5.17% (inactive). Besides, the inhibition in test [7] is 0.65% (inactive); in test [8], -5.33% (inactive).

Broadly, the viability is a read-out of living cells in per cent, often relative to untreated cells. In general, inhibition refers to the change of the read-out against control, counted positive when it falls.

Values taken from PubChem BioAssay.
